Measurements from ChEMBL document CHEMBL1125464, “1,3,6-trisubstituted indoles as peptidoleukotriene antagonists: benefits of a second, polar, pyrrole substituent” (J Med Chem, 1992).
Values belong to the molecule of their own block, whether it stands above or below them.

Tests used:
Cavia porcellus [1] = organism: Cavia porcellus; assay: Inhibition of LTE4 (8 nM) induced contraction of guinea pig tracheal spirals at a concentration of 0.5 uM; NS=not statistically significant; type: functional; conditions: Trachea
How it was run: (§1)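 Paired tracheal spirals at 37 °C in Krebs gassed with 95% O2/5% CO2 under 2 g tension, given repeated LTE4 challenges of 10 min. Compound or vehicle added 10 min before a third challenge. % inhibition = (2nd − 3rd response)/2nd × 100, corrected by subtracting the vehicle value. Paired t test, n ≥ 4.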

Cavia porcellus [2] = organism: Cavia porcellus; assay: Inhibition of LTE4 (8 nM) induced contraction of guinea pig tracheal spirals at a concentration of 3.3 uM; type: functional, Trachea; how it was run: as §1
Cavia porcellus [3] = organism: Cavia porcellus; assay: Inhibition of LTE4 (8 nM) induced contraction of guinea pig tracheal spirals at a concentration of 0.1 uM; type: functional, Trachea; how it was run: as §1
Cavia porcellus [4] = organism: Cavia porcellus; assay: Inhibition of LTE4 (8 nM) induced contraction of guinea pig tracheal spirals at a concentration of 3.3 uM; NS=not statistically significant; type: functional; conditions: Trachea; how it was run: as §1
[5] = Negative logarithm of the molar dissociation constant; type: ADME
How it was run: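 Paired guinea pig tracheal spirals at 37 °C in Krebs gassed with 95% O2/5% CO2, 2 g resting tension. Responses expressed relative to 30 uM carbachol. Antagonist or vehicle preincubated 30 min, then cumulative LTE4 concentration-response curves, one per tissue. EC50 by linear regression; KB = [antagonist]/(dose ratio − 1), per Furchgott.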

Cavia porcellus [6] = organism: Cavia porcellus; assay: Dissociation constant on guinea pig tracheal spirals utilizing LTE4 as agonist; conditions: Trachea
Cavia porcellus [7] = organism: Cavia porcellus; assay: Compound was evaluated for the displacement of [3H]LTD4 on guinea pig lung parenchymal membranes; set-up: species or system Lung parenchyma
How it was run: (§2)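 Membranes from perfused lungs of male Hartley guinea pigs (300-400 g) in PIPES pH 7.5 with 10 mM CaCl2, 10 mM MgCl2, 2 mM cysteine and 2 mM glycine. 1 nM 3H-LTD4 at 22 °C for 30 min; nonspecific binding with 2 uM LTD4. Filtration, then scintillation counting. IC50 by nonlinear least squares, Ki by Cheng-Prusoff; mean of two experiments in duplicate.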

Cavia porcellus [8] = organism: Cavia porcellus; assay: Inhibition of LTE4 (8 nM) induced contraction of guinea pig tracheal spirals at a concentration of 0.33 uM; type: functional, Trachea; how it was run: as §1
Cavia porcellus [9] = organism: Cavia porcellus; assay: Inhibition of LTE4 (8 nM) induced contraction of guinea pig tracheal spirals at a concentration of 0.50 uM; type: functional, Trachea; how it was run: as §1
Cavia porcellus [10] = organism: Cavia porcellus; assay: Inhibition constant for the displacement of [3H]LTD4 on guinea pig lung parenchymal membranes; set-up: species or system Lung parenchyma; how it was run: as §2
Cavia porcellus [11] = organism: Cavia porcellus; assay: Inhibition of LTE4 (8 nM) induced contraction of guinea pig tracheal spirals at a concentration of 100 nM; type: functional, Trachea; how it was run: as §1
Cavia porcellus [12] = organism: Cavia porcellus; assay: Inhibition of LTE4 (8 nM) induced contraction of guinea pig tracheal spirals at a concentration of 1 nM; type: functional, Trachea; how it was run: as §1
Cavia porcellus [13] = assay: Protection of conscious guinea pig lung function was determined by comparison of time required for the challenged animals to exhibit labored abdominal breathing after oral dose of 30 uM/kg; type: functional
How it was run: (§3)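 Conscious guinea pigs pretreated with indomethacin (10 mg/kg ip) and propranolol (5 mg/kg ip). Compound in PEG400 (<10% v/v)/PBS given orally 180 min before a challenge of up to 5 min with aerosolized 60 uM LTD4. Time to abdominal dyspnea scored blind. % protection is taken against vehicle controls; no end point by 300 s counts as 100%. Unpaired t test.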

Cavia porcellus [14] = organism: Cavia porcellus; assay: Inhibition of LTE4 (8 nM) induced contraction of guinea pig tracheal spirals at a concentration of 10 uM; type: functional, Trachea; how it was run: as §1
Cavia porcellus [15] = assay: Protection of conscious guinea pig lung function was determined by comparison of time required for the challenged animals to exhibit labored abdominal breathing after oral dose of 10 uM/kg; type: functional; how it was run: as §3
Cavia porcellus [16] = organism: Cavia porcellus; assay: Inhibition of LTE4 (8 nM) induced contraction of guinea pig tracheal spirals at a concentration of 10 nM; type: functional, Trachea; how it was run: as §1
Cavia porcellus [17] = assay: Protection of conscious guinea pig lung function was determined by comparison of time required for the challenged animals to exhibit labored abdominal breathing after oral dose of 3 uM/kg; type: functional; how it was run: as §3
Cavia porcellus [18] = assay: Protection of conscious guinea pig lung function was determined by comparison of time required for the challenged animals to exhibit labored abdominal breathing after oral dose of 0.3 uM/kg; type: functional; how it was run: as §3

SMILES: CCCCOC(=O)Nc1ccc2c(C)c(C)n(Cc3ccc(C(=O)O)cc3OC)c2c1
NS (Cavia porcellus [1]): not statistically significant
Inhibition (Cavia porcellus [2]): 81%

SMILES: COc1cc(C(=O)O)ccc1Cc1cn(C)c2ccc(NC(=O)CC3CCCC3)cc12
Inhibition (Cavia porcellus [3]): 94%

SMILES: COc1cc(C(=O)O)ccc1Cn1cc(C)c2ccc(C(=O)NCC3CCCC3)cc21
NS (Cavia porcellus [4]): not statistically significant

pKB [5]: 8.44
SMILES: CCCn1cc(Cc2ccc(C(=O)NS(=O)(=O)c3ccccc3)cc2OC)c2cc(NC(=O)OC3CCCC3)ccc21

Kb (Cavia porcellus [6]): 12.1 nM
SMILES: COc1cc(C(=O)NS(=O)(=O)c2ccccc2C)ccc1Cc1cn(C(C)C(=O)N(C)C)c2ccc(C(=O)NCC3CCCC3)cc12 (centres undefined)

Ki (Cavia porcellus [7]): 0.43 nM
SMILES: CCN(CC)C(=O)CCn1cc(Cc2ccc(C(=O)NS(=O)(=O)c3ccccc3C)cc2OC)c2cc(C(=O)NCC3CCCC3)ccc21

pKB [5]: 9.84
SMILES: COc1cc(C(=O)NS(=O)(=O)c2ccccc2)ccc1Cc1c[nH]c2ccc(NC(=O)OC3CCCC3)cc12

Kb (Cavia porcellus [6]): 155 nM
SMILES: CCCCOC(=O)Nc1ccc2ccn(Cc3ccc(C(=O)O)cc3OC)c2c1
Inhibition (Cavia porcellus [8]): 25%
Inhibition (Cavia porcellus [9]): 54%

Ki (Cavia porcellus [10]): 86.8 nM
Kb (Cavia porcellus [6]): 14.2 nM
SMILES: COc1cc(C(=O)NS(=O)(=O)c2ccccc2)ccc1Cn1ccc2ccc(C(=O)NCC3CCCC3)cc21
Inhibition (Cavia porcellus [11]): 46%

Ki (Cavia porcellus [10]): 1.53 nM
Kb (Cavia porcellus [6]): 0.399 nM
SMILES: CNC(=O)CCc1cn(Cc2ccc(C(=O)NS(=O)(=O)c3ccccc3C)cc2OC)c2cc(C(=O)NCC3CCCC3)ccc12
Inhibition (Cavia porcellus [12]): 57%
Protection (Cavia porcellus [13]): 44%

SMILES: COc1cc(C(=O)O)ccc1Cn1ccc2ccc(OCCC3CCCC3)cc21
Inhibition (Cavia porcellus [14]): 75%

Kb (Cavia porcellus [6]): 92.7 nM
SMILES: CCCCOC(=O)Nc1ccc2c(Cl)cn(Cc3ccc(C(=O)O)cc3OC)c2c1
Inhibition (Cavia porcellus [8]): 52%

pKB [5]: 7.32
SMILES: COc1cc(C(=O)O)ccc1Cc1c[nH]c2ccc(NC(=O)OC3CCCC3)cc12

SMILES: COc1cc(C(=O)NS(=O)(=O)c2ccccc2)ccc1Cn1cc(C(C)=O)c2ccc(NC(=O)OC3CCCC3)cc21
Kb (Cavia porcellus [6]): 0.123 nM

Kb (Cavia porcellus [6]): 0.0731 nM
SMILES: COc1cc(C(=O)NS(=O)(=O)c2ccccc2)ccc1Cn1cc(CCC(=O)O)c2ccc(NC(=O)CC3CCCC3)cc21
Protection (Cavia porcellus [15]): 35%

Ki (Cavia porcellus [7]): 4.9 nM
SMILES: CCN(CC)C(=O)/C=C/c1cn(Cc2ccc(C(=O)NS(=O)(=O)c3ccccc3C)cc2OC)c2cc(C(=O)NCC3CCCC3)ccc12

Kb (Cavia porcellus [6]): 0.243 nM
SMILES: COc1cc(C(=O)NS(=O)(=O)c2ccccc2)ccc1Cn1ccc2ccc(NC(=O)CC3CCCC3)cc21
Protection (Cavia porcellus [13]): 43%

Ki (Cavia porcellus [7]): 3.21 nM
Kb (Cavia porcellus [6]): 4.28 nM
SMILES: COc1cc(C(=O)NS(=O)(=O)c2ccccc2C)ccc1Cc1cn(C)c2ccc(C(=O)NCC3CCCC3)cc12
Inhibition (Cavia porcellus [16]): 36%

SMILES: COc1cc(C(=O)O)ccc1Cn1ccc2ccc(C(=O)OCC3CCCC3)cc21
Inhibition (Cavia porcellus [14]): 74%
Inhibition (Cavia porcellus [2]): 10%

Kb (Cavia porcellus [6]): 0.095 nM
SMILES: COc1cc(C(=O)NS(=O)(=O)c2ccccc2C)ccc1Cn1cc(CCC(N)=O)c2ccc(NC(=O)CC3CCCC3)cc21
Protection (Cavia porcellus [17]): 63%

Kb (Cavia porcellus [6]): 0.273 nM
SMILES: COC(=O)CCc1cn(Cc2ccc(C(=O)NS(=O)(=O)c3ccccc3)cc2OC)c2cc(NC(=O)CC3CCCC3)ccc12
Protection (Cavia porcellus [15]): 63%

SMILES: CCCC(=O)c1cn(Cc2ccc(C(=O)O)cc2OC)c2cc(NC(=O)CC3CCCC3)ccc12
Inhibition (Cavia porcellus [3]): 96%

SMILES: COc1cc(C(=O)O)ccc1Cc1nn(C)c2ccc(C(=O)NCC3CCCC3)cc12
Inhibition (Cavia porcellus [2]): 37%

SMILES: COc1cc(C(=O)O)ccc1Cn1cc(C)c2ccc(NC(=O)CC3CCCC3)cc21
Inhibition (Cavia porcellus [3]): 59%

Kb (Cavia porcellus [6]): 0.718 nM
SMILES: COc1cc(C(=O)NS(=O)(=O)c2ccccc2)ccc1Cn1cc(Cl)c2ccc(NC(=O)OC3CCCC3)cc21

Kb (Cavia porcellus [6]): 0.456 nM
SMILES: COc1cc(C(=O)NS(=O)(=O)c2ccccc2C)ccc1Cn1cc(C)c2ccc(NC(=O)CC3CCCC3)cc21
Protection (Cavia porcellus [18]): 54%

pKB [5]: 7.84
SMILES: COc1cc(C(=O)O)ccc1Cc1cn(C)c2ccc(NC(=O)OC3CCCC3)cc12
